Experimental data published in ChEMBL document CHEMBL1151697, “Synthesis and structure-activity relationships for biphenyl H3 receptor antagonists with moderate anti-cholinesterase activity” (Bioorg Med Chem, 2008).
Activity calls are given as the source filed them. No cut-off for these calls is given here.

Experiments:
Histamine H3 receptor [1] = target: T1, Histamine H3 receptor (Homo sapiens, UniProt Q9Y5N1); test: Antagonist activity at human histamine H3 receptor expressed in SK-N-MC cells by CRE-mediated beta-galactosidase reporter gene assay administered 10 mins before (R)-alpha-methylhistamine challenge after 6 hrs; format: functional, cell-based
Procedure, shortened: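 SK-N-MC cells stably carrying human H3 and a β-galactosidase reporter. Compound added to medium, forskolin 5 min later, then (R)-α-methylhistamine 10 min after compound; 6 h at 37 °C. Cells lysed in phosphate assay buffer (pH 8) with 0.5% Triton and 40 mM β-mercaptoethanol; β-galactosidase read at 570 nm. Means of 4–6 experiments.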

Histamine H3 receptor [2] = target: T1, Histamine H3 receptor; test: Displacement of [3H]RAMHA from human histamine H3 receptor expressed in SK-N-MC cells; format: cell-based
Procedure, shortened: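 SK-N-MC membranes bearing human H3 incubated 60 min at room temperature with 0.5 nM [3H]-(R)-α-methylhistamine and competitor (0.01 nM to 10 µM). Rapid filtration, two washes in ice-cold 50 mM Tris–HCl/5 mM EDTA. Nonspecific binding with 10 µM histamine. pKi via Cheng–Prusoff; means of 4–6 experiments.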

Histamine H3 receptor [3] = target: Histamine H3 receptor (Rattus norvegicus, UniProt Q9QYN8); test: Displacement of [3H]RAMHA from histamine H3 receptor in Wistar rat brain membrane; format: cell membranes
Procedure, shortened: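 Membranes from male Wistar rat brain (150–200 g) incubated 45 min with 0.5 nM [3H]RAMHA and compound (0.03 nM to 10 µM) in 50 mM Tris–HCl pH 7.4, 50 mM NaCl, 0.5 mM EDTA. Vacuum filtration, two ice-cold buffer rinses. Nonspecific binding set with 10 µM thioperamide. pKi by Cheng–Prusoff.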

SK-N-MC [4] = test: Cytotoxicity against human SK-N-MC cells at 1 uM after 6 hrs by MTT test; format: functional, cell-based
Procedure, shortened: (§1)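 MTT viability test: SK-N-MC cells held 6 h with compound (1–10 µM) or vehicle. MTT (5 mg/ml stock) added for 3 h, cells washed in PBS, formazan dissolved in 0.1 N HCl in isopropanol, absorbance read at 570 nm. Viability given relative to control.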

SK-N-MC [5] = test: Cytotoxicity against human SK-N-MC cells at 10 uM after 6 hrs by MTT test; format: functional, cell-based; procedure, shortened: as §1
[6] = target: T2, Acetylcholinesterase (Rattus norvegicus) (UniProt P37136); test: Inhibition of acetylcholinesterase in Wistar rat brain homogenate at upto 10 uM by Ellman's method; format: tissue-based
T2 sequence (whole entry): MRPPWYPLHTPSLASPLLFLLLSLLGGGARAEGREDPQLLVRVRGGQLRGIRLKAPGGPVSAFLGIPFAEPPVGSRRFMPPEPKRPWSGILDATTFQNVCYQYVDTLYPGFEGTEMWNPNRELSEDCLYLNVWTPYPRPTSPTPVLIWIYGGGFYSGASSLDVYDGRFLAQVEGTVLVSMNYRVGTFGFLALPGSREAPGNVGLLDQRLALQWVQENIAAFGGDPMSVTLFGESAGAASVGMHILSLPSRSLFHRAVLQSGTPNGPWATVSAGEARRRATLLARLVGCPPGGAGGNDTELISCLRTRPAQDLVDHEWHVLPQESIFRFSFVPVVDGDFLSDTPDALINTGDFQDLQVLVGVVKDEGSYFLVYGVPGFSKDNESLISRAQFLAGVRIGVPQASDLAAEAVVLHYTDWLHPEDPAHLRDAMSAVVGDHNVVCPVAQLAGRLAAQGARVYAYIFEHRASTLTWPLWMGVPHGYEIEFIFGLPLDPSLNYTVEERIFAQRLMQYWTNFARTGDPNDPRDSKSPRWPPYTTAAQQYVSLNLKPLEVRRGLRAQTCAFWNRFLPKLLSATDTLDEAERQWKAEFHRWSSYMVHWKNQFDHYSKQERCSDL

[7] = target: Histamine H2 receptor (Cavia porcellus) (UniProt P47747); test: Antagonist activity at histamine H2 receptor in guinea pig atrium assessed as changes in rate of spontaneous beat at upto 10 uM; format: functional, tissue-based; conditions: Cardiac atrium
Procedure, shortened: (§2)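 Guinea-pig atria (H2) in Ringer–Locke at 31 °C (mM: NaCl 154.0, KCl 5.6, CaCl2 1.08, NaHCO3 5.95, glucose 11.1), gassed 95% O2–5% CO2. Spontaneous beating rate recorded by cardiotachograph. Cumulative dimaprit curves (0.1–100 µM) run without and with compound up to 10 µM. Affinity given as pKB by Furchgott, or as pD2′ by Van Rossum if non-surmountable.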

[8] = target: Histamine H1 receptor (Cavia porcellus) (UniProt P31389); test: Antagonist activity at histamine H1 receptor in guinea pig terminal ileum at upto 10 uM; format: functional, tissue-based
Procedure, shortened: (§3)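 Guinea-pig (250–350 g) terminal ileum (H1) suspended isometrically in Krebs–Henseleit at 37 °C, aerated 95% O2–5% CO2. Cumulative histamine curves (1 nM to 1 µM) run without and with compound up to 10 µM. pKB (apparent pA2) from Furchgott's equation; pD2′ from Van Rossum's equation when antagonism was non-surmountable.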

[9] = target: Histamine H3 receptor (Cavia porcellus) (UniProt Q9JI35); test: Antagonist activity at histamine H3 receptor in electrically-stimulated guinea pig ileum assessed as inhibition of (R)-alpha-methylhistamine-induced twitch contraction in presence of 1 uM mepyramine; format: functional, tissue-based
Procedure, shortened: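 Guinea-pig ileum, electrically stimulated (0.1 Hz, 1 ms, submaximal voltage). Twitch inhibition by cumulative (R)-α-methylhistamine (1 nM to 1 µM) with 1 µM mepyramine present. Compounds tested at 1 nM to 30 µM. Potency as pKB from Furchgott's equation, or as pD2′ (Van Rossum) for non-surmountable antagonism.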

Histamine H4 receptor = Histamine H4 receptor (Homo sapiens, UniProt Q9H3N8); test: Displacement of [3H]histamine from human histamine H4 receptor expressed in SK-N-MC cells at upto 10 uM
[10] = target: T2, Acetylcholinesterase (Rattus norvegicus); test: Inhibition of acetylcholinesterase in Wistar rat brain homogenate at upto 1 to 100 uM by Ellman's method; format: tissue-based
Procedure, shortened: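 Male Wistar rat (150–200 g) brain homogenate in 0.1 M phosphate buffer (pH 8.0) with DTNB (5 mM) and compound at 1–100 µM. Reaction started at 37 °C by adding acetylthiocholine (75 mM solution) and stopped after 15 min with 4% formalin. 5-Thio-2-nitrobenzoate absorbance at 412 nm. Percent inhibition versus control; reported as pIC50.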

Acetylcholinesterase = target: T3, Acetylcholinesterase (Rattus norvegicus, UniProt P37136); test: Inhibition of acetylcholinesterase in Wistar rat brain homogenate by Ellman's method; format: tissue-based
T3 sequence (P37136 whole entry): T2 sequence (whole entry)

[11] = target: Histamine H1 receptor (Cavia porcellus) (UniProt P31389); test: Antagonist activity at histamine H1 receptor in guinea pig terminal ileum; format: functional, tissue-based; procedure, shortened: as §3
[12] = target: Histamine H2 receptor (Cavia porcellus) (UniProt P47747); test: Antagonist activity at histamine H2 receptor in guinea pig atrium assessed as changes in rate of spontaneous beat at upto 1 uM; format: functional, tissue-based; conditions: Cardiac atrium; procedure, shortened: as §2

Sequence of Histamine H4 receptor (Q9H3N8 whole entry): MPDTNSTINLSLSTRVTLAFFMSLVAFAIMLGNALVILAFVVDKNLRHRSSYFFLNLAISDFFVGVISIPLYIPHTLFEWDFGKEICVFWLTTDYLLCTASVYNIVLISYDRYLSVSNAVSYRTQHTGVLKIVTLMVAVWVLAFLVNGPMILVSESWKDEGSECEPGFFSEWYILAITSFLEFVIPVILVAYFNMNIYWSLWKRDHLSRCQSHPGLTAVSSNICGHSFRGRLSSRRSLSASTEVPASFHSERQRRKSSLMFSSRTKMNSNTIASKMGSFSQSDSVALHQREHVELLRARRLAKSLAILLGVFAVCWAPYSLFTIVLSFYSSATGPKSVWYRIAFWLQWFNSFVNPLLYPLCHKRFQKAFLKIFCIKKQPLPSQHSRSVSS
Sequence of Histamine H3 receptor (Rattus norvegicus, UniProt Q9QYN8) (Q9QYN8 whole entry): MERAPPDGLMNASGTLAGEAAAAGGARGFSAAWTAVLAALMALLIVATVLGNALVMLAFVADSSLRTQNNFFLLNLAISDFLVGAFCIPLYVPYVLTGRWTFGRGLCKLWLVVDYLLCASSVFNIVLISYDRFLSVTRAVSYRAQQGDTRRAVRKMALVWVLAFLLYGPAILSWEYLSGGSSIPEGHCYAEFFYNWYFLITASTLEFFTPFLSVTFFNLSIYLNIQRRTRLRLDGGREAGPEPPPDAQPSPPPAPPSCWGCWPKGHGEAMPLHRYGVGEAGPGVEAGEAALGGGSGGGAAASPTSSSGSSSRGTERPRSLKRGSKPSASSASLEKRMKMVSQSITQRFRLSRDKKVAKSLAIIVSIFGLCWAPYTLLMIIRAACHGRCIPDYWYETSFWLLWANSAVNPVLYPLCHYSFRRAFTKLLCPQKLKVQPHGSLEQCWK
T1 sequence (Q9Y5N1 whole entry): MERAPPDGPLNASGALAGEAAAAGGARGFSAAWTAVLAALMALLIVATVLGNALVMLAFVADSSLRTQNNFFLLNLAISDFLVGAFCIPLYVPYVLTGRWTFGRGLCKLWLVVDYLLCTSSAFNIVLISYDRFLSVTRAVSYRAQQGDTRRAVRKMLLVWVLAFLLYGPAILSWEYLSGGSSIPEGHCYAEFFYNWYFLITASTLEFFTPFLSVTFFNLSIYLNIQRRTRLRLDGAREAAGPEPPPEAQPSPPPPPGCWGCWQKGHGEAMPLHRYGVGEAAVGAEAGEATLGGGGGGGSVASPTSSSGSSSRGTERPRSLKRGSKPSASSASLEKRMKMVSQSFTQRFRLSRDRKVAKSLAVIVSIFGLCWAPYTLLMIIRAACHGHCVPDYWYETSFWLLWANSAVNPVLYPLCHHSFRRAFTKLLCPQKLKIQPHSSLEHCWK
Sequence of Histamine H2 receptor (Cavia porcellus) (P47747 whole entry): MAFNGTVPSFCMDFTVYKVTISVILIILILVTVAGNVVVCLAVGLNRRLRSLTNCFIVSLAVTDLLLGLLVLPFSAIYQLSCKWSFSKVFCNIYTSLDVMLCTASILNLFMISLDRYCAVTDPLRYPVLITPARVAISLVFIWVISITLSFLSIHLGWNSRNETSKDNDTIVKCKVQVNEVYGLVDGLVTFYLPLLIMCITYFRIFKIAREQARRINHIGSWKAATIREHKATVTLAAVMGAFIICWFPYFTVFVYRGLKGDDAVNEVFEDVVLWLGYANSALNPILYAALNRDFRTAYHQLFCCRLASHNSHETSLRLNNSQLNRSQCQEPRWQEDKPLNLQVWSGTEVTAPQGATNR
Sequence of Histamine H3 receptor (Cavia porcellus) (Q9JI35 whole entry): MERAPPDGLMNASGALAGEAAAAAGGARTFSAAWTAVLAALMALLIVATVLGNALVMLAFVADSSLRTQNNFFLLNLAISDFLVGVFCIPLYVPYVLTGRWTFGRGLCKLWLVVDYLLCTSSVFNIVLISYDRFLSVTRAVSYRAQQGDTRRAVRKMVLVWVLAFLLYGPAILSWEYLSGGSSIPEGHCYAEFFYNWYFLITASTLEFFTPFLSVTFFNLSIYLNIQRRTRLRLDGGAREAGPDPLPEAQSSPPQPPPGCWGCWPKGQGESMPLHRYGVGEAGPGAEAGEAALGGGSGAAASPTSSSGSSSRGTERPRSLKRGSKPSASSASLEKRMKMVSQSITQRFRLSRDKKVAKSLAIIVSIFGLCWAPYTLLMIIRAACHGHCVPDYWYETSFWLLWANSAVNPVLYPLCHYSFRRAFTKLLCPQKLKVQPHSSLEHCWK
Sequence of Histamine H1 receptor (Cavia porcellus) (P31389 whole entry): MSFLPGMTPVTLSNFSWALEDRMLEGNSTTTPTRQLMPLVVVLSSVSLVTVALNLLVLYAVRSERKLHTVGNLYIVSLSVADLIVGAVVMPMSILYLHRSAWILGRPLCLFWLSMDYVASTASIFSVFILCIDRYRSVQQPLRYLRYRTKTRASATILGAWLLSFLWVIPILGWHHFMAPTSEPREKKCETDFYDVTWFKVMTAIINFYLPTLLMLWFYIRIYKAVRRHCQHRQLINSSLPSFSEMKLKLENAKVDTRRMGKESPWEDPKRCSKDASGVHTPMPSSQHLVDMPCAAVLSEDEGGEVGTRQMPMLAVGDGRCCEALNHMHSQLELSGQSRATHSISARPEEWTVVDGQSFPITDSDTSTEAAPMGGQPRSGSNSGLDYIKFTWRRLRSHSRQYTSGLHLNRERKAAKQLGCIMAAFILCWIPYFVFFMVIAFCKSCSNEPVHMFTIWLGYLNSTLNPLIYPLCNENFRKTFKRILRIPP

Row | SMILES | pKb (Histamine H3 receptor [1]) | Ki (Histamine H3 receptor [2]) [nM] | Ki (Histamine H3 receptor [3]) [nM] | Activity (SK-N-MC [4]) | Activity (SK-N-MC [5]) | Activity [6] | Activity [7] | Activity [8] | pKb [9] | Activity (Histamine H4 receptor) | inhibition [10] [%] | IC50 (Acetylcholinesterase) [nM] | pD2 [11] | pKb [11] | Activity [12]
1 | CCN(CC)Cc1ccc(-c2ccc(CN(CC)CC)cc2)cc1 | 8.96 | 2.82 | 2.4 | Not toxic | Not toxic | inactive | inactive | inactive | 9.34 | inactive | – | – | – | – | –
2 | CC(=O)N1CCN(Cc2ccc(-c3ccc(CN4CCCCC4)cc3)cc2)CC1 | 7.86 | – | – | Not toxic | Not toxic | – | inactive | – | 7.79 | inactive | 79 | 11500 | 4.46 | – | –
3 | CCN(CC)Cc1ccc(-c2ccc(CN3CCCCC3)cc2)cc1 | 8.9 | 1.95 | 2.57 | Not toxic | Not toxic | inactive | inactive | inactive | 9.41 | inactive | – | – | – | – | –
4 | c1cc(-c2ccc(CN3CCOCC3)cc2)ccc1CN1CCCCC1 | 7.77 | 19.5 | 15.5 | Not toxic | Not toxic | inactive | inactive | inactive | 9.07 | inactive | – | – | – | – | –
5 | C(CCCCN1CCCCC1)CCCCN1CCCCC1 | – | 4.47 | 15.8 | – | – | – | – | – | – | – | – | – | – | – | –
6 | CN(Cc1ccc(-c2ccc(CN3CCCCC3)cc2)cc1)C1CCCCC1 | 9.19 | 2.75 | 7.41 | Not toxic | Not toxic | – | inactive | – | 8.46 | inactive | 93 | 1380 | – | 5.56 | –
7 | O=C1CCCCN1Cc1ccc(-c2ccc(CN3CCCCC3)cc2)cc1 | 7.46 | – | – | Not toxic | Not toxic | inactive | inactive | inactive | 7.57 | inactive | – | – | – | – | –
8 | CC1CCN(Cc2ccc(-c3ccc(CN4CCC(C)CC4)cc3)cc2)CC1 | 7.68 | – | – | Not toxic | Not toxic | – | inactive | – | 7.3 | inactive | 83 | 3550 | – | 5.89 | –
9 | c1cc(-c2ccc(CN3CCOCC3)cc2)ccc1CN1CCOCC1 | 7.67 | – | – | Not toxic | Not toxic | inactive | inactive | inactive | – | inactive | – | – | – | – | –
10 | CN(C)Cc1ccc(-c2ccc(CN(C)C)cc2)cc1 | 8.17 | – | – | Not toxic | Not toxic | inactive | inactive | inactive | 8.46 | inactive | – | – | – | – | –
11 | CCCN(CCC)C(=O)Cc1ccc(-c2ccc(CN3CCCCC3)cc2)cc1 | 8.16 | 8.51 | 53.7 | Not toxic | Not toxic | – | – | – | 8 | inactive | 80 | 11200 | – | 5.44 | inactive
12 | CCCN(CCC)Cc1ccc(-c2ccc(CN3CCCCC3)cc2)cc1 | 8.18 | 1.74 | 3.16 | Not toxic | Not toxic | – | inactive | – | 9.12 | inactive | 93 | 1480 | – | 5.48 | –
13 | CN(C)CCc1ccc(-c2ccc(CCN(C)C)cc2)cc1 | 8.06 | 5.13 | 19.5 | – | – | inactive | inactive | inactive | 8.04 | inactive | – | – | – | – | –
14 | CC1CCN(Cc2ccc(-c3ccc(CN4CCCCC4)cc3)cc2)CC1 | 8.64 | 2.4 | 5.75 | Not toxic | Not toxic | – | inactive | inactive | 8.75 | inactive | 93 | 1410 | – | – | –
